Data: ChEMBL document CHEMBL3616441, “Discovery of a Selective and CNS Penetrant Negative Allosteric Modulator of Metabotropic Glutamate Receptor Subtype 3 with Antidepressant and Anxiolytic Activity in Rodents” (J Med Chem, 2015)
pEC50, pIC50: −log10 of the molar value. Active and inactive are the calls of the source. The calls are words filed in the database; no cut-off is given here.

Key:
[1] = target: Metabotropic glutamate receptor 3 (Rattus norvegicus) (UniProt P31422); assay: Negative allosteric modulation of rat mGlu3 receptor assessed as amplitude response at 30 uM relative to glutamate
How it was run: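 Calcium mobilization in cell line stably expressing rat mGlu3 with promiscuous Gα15; fluorescence read-out; amplitude of glutamate response with 30 μM test compound expressed as percentage of maximal response (100 μM glutamate); average of n = 3.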

[2] = Volume of distribution at steady state in rat at 0.2 mg/kg, iv administered as cassette dose; format: ADME, organism-based; details: in vivo, read-out: Vdss
[3] = Half life in rat at 0.2 mg/kg, iv administered as cassette dose; format: ADME, organism-based; details: in vivo
[4] = tested on: Plasma; assay: Fraction unbound in rat plasma; format: ADME, cell-free
[5] = target: Metabotropic glutamate receptor 3 (Rattus norvegicus, UniProt P31422); assay: Negative allosteric modulation of rat mGlu3 receptor assessed as calcium mobilization by cell based fluorescence assay; format: functional
How it was run: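 Cell line stably expressing rat mGlu3 with the promiscuous G-protein Gα15. Calcium mobilization with fluorescence read-out, inhibition of the glutamate response. Full concentration-response curves, top concentration 30 μM. % Glu Max is the response with 30 μM test compound as a percentage of the maximal response to 100 μM glutamate. Values averaged over n-3.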

[6] = target: Metabotropic glutamate receptor 5 (Rattus norvegicus, UniProt P31424); assay: Modulation of rat mGlu5 receptor assessed as calcium mobilization by cell based fluorescence assay; format: functional
How it was run: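 Calcium mobilization assay with fluorescence read-out in cells expressing mGlu5; full concentration-response curves; % Glu Max is the amplitude of response with 30 μM test compound as a percentage of the maximal response to 100 μM glutamate; values averaged over n-3.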

[7] = Plasma clearance in rat at 0.2 mg/kg, iv administered as cassette dose; format: ADME, organism-based
[8] = target: Metabotropic glutamate receptor 5 (Rattus norvegicus) (UniProt P31424); assay: Negative allosteric modulation of rat mGlu5 receptor assessed as calcium mobilization by cell based fluorescence assay; format: functional
[9] = target: Metabotropic glutamate receptor 5 (Rattus norvegicus) (UniProt P31424); assay: Modulation of rat mGlu5 receptor assessed as assessed as calcium mobilization at 30 uM by cell based fluorescence assay; format: functional
[10] = tested on: Brain; assay: Fraction unbound in rat brain; format: ADME, tissue-based
[11] = target: Metabotropic glutamate receptor 5 (Rattus norvegicus) (UniProt P31424); assay: Positive allosteric modulation of rat mGlu5 receptor assessed as calcium mobilization by cell based fluorescence assay; format: functional
[12] = target: Metabotropic glutamate receptor 2 (Rattus norvegicus) (UniProt P31421); assay: Negative allosteric modulation of rat mGlu2 receptor assessed as calcium mobilization at 30 uM by cell based fluorescence assay; format: functional
How it was run: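 Rat mGlu2 calcium mobilization assay with fluorescence read-out; full concentration-response curve analysis up to 30 μM top concentration.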

Sequence of Metabotropic glutamate receptor 5 (Rattus norvegicus) (P31424 21-1203 limits assumed): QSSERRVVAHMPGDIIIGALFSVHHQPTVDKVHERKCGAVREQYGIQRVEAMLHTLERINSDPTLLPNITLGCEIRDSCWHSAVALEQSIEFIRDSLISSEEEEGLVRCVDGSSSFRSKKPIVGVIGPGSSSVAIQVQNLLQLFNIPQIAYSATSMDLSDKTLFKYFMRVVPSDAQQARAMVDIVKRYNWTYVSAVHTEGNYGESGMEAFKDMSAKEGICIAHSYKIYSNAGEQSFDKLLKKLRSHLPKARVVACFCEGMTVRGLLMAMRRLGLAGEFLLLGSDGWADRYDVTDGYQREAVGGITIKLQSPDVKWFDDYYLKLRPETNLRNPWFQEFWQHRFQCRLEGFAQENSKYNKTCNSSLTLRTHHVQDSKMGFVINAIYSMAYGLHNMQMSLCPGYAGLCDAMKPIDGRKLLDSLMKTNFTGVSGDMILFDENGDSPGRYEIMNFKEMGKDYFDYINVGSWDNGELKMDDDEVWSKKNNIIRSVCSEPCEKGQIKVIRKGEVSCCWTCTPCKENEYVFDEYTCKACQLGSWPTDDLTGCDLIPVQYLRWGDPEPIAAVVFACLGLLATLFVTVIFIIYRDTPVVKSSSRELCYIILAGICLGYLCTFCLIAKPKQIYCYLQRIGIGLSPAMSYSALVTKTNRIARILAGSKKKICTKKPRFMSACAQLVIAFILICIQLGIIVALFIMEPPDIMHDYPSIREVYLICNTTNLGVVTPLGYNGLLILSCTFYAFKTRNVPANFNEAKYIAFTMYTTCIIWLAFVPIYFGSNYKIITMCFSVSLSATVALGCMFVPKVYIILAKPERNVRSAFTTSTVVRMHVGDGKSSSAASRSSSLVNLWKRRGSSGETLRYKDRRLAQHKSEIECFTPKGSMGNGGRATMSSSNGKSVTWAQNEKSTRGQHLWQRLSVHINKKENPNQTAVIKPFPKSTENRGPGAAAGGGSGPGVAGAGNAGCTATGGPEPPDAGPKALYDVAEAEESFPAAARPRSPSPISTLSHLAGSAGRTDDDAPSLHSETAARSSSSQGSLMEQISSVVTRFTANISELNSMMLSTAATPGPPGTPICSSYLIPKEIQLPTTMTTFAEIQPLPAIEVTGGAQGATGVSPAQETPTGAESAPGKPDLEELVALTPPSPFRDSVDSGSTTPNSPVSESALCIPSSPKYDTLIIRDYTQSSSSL
Sequence of Metabotropic glutamate receptor 3 (P31422 whole entry): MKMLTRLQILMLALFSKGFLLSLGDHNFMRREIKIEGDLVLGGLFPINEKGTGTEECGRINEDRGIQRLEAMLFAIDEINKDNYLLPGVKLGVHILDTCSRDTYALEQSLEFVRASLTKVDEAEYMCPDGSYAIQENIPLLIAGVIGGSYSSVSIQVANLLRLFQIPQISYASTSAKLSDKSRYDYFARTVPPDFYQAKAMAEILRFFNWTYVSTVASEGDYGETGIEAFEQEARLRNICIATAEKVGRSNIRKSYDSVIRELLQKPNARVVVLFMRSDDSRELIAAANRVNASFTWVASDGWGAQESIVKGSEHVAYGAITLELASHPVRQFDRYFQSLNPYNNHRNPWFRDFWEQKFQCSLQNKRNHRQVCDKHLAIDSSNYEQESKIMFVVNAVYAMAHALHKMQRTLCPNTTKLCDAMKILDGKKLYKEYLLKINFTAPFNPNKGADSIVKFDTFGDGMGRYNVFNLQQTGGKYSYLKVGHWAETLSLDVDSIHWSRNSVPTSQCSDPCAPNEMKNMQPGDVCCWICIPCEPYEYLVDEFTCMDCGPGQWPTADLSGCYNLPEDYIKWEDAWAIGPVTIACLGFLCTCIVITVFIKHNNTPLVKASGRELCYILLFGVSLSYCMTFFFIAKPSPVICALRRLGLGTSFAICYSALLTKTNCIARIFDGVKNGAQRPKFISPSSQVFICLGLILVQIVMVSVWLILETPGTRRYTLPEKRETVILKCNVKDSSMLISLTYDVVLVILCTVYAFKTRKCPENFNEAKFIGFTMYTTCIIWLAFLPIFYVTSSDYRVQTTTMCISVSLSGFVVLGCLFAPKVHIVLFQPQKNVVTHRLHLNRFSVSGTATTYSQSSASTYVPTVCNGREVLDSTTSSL
Sequence of Metabotropic glutamate receptor 3 (Rattus norvegicus) (P31422 23-879 limits assumed): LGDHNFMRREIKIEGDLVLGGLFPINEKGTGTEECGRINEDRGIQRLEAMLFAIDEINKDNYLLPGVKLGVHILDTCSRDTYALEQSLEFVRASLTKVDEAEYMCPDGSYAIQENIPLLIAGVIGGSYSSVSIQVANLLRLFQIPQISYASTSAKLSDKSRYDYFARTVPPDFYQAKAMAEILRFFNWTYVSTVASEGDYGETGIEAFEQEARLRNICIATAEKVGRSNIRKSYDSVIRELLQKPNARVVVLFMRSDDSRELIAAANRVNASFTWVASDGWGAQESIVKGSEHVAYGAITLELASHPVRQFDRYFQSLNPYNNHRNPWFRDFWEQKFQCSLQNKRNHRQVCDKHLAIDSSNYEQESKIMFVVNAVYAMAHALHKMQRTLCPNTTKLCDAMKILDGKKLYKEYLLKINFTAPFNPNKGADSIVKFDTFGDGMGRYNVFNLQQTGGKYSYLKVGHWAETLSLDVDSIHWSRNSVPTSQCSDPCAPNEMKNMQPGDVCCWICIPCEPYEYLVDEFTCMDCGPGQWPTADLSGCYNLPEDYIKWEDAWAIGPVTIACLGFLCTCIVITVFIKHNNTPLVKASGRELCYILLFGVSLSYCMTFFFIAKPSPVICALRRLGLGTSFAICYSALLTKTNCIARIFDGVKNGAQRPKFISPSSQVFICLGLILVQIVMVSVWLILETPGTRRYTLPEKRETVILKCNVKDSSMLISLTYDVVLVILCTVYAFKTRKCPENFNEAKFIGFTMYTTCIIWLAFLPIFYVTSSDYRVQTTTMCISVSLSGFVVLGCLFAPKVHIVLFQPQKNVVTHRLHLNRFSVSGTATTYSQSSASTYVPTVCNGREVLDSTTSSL
Sequence of Metabotropic glutamate receptor 5 (P31424 whole entry): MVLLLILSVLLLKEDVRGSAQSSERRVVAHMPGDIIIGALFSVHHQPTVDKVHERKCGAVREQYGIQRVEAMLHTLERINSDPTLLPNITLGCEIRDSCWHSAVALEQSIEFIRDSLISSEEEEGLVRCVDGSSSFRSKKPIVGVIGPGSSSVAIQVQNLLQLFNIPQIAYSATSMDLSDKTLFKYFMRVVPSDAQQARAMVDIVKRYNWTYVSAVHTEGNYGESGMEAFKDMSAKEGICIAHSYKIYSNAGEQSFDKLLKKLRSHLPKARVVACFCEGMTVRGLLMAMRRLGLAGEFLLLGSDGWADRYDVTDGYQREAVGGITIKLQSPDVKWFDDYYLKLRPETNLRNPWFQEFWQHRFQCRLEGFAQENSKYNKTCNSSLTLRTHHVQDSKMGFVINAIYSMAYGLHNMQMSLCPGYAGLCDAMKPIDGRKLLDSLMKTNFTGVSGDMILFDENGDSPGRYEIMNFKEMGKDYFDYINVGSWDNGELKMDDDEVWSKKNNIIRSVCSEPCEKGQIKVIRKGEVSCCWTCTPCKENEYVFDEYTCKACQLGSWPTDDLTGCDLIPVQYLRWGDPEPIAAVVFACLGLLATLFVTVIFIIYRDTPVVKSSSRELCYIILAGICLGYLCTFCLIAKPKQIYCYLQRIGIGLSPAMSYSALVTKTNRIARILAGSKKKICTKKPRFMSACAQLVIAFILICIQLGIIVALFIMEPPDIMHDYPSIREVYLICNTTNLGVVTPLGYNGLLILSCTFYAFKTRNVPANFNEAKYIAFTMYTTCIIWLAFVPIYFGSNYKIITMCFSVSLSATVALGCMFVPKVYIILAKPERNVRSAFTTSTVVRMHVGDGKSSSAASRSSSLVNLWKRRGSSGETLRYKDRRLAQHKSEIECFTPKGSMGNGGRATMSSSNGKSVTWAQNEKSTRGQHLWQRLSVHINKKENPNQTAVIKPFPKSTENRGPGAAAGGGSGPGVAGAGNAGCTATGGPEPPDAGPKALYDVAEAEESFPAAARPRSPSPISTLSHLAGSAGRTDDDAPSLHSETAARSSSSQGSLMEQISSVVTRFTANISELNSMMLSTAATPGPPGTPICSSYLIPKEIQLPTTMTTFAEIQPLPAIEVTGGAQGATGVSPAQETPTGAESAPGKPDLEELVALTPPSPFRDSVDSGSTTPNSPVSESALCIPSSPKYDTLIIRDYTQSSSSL
Sequence of Metabotropic glutamate receptor 2 (Rattus norvegicus) (P31421 19-872 limits assumed): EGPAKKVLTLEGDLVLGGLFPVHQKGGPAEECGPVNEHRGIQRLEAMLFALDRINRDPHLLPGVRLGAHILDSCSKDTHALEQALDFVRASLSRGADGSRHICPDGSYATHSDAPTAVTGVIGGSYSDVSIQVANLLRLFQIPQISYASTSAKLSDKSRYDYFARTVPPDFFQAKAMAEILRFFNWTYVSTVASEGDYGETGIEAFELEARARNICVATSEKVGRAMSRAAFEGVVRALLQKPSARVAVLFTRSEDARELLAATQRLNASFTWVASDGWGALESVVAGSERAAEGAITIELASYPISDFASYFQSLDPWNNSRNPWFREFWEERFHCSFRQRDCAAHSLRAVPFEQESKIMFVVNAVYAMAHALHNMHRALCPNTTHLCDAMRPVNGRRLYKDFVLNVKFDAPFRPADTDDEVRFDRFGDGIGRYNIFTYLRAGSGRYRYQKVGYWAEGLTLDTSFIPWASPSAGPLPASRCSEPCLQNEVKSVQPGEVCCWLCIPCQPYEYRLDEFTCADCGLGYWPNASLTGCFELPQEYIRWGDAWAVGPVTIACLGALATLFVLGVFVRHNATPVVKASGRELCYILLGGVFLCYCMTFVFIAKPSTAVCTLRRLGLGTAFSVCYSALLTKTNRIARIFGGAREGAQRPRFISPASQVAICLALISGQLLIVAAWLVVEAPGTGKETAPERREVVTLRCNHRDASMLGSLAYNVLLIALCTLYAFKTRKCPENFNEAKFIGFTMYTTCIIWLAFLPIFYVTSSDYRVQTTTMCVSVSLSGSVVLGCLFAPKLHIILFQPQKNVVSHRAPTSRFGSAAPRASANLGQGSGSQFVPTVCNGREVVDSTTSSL

Row | Activity [12] | SMILES | Activity [1] | Vd [2] | half-life [3] | Fu [4] | pIC50 [5] | pEC50 [6] | clearance [7] | Activity [8] | Activity [9] | Fu [10] | Activity [11]
1 |  | CCOc1ccc(OCc2cc3n(n2)[C@H](C)CN(c2ccc(F)cc2)C3=O)cc1 | 3.39% | 2.2 L/kg | 0.533 h | 0.005 | 5.94 | < 4.52 | 82 mL/min/kg |  |  |  | 
2 |  | C[C@@H]1CN(c2cnccc2F)C(=O)c2cc(COc3ccc(Cl)cn3)nn21 | 1.45% |  |  | 0.085 | 6.32 | < 4.52 |  |  |  |  | 
3 |  | C[C@@H]1CN(c2cccc(Cl)c2)C(=O)c2cc(COc3ccc(F)cn3)nn21 | 2.3% |  |  | 0.034 | 6.84 | 5.73 |  | Active | 19.2% |  | 
4 |  | C[C@@H]1CN(c2ccccn2)C(=O)c2cc(COc3ccc(Cl)cn3)nn21 | 1.07% |  |  | 0.051 | 6.48 | < 4.52 |  |  |  |  | 
5 |  | C[C@@H]1CN(c2cncc(C#N)c2)C(=O)c2cc(COc3ccc(Cl)cn3)nn21 | 1.08% | 1.4 L/kg | 0.983 h | 0.078 | 6.22 | < 4.52 | 22 mL/min/kg |  |  | 0.033 | 
6 |  | C[C@@H]1CN(c2cccc(F)c2)C(=O)c2cc(COc3ccc(F)cn3)nn21 | 1.44% |  |  | 0.094 | 6.72 | 5.57 |  | Active | 9.71% |  | 
7 |  | C[C@@H]1CN(c2ccc(F)cc2)C(=O)c2cc(COc3ccc(F)cn3)nn21 | 1.71% | 6.6 L/kg | 1.47 h | 0.135 | 6.27 | < 5.00 | 82 mL/min/kg | Active | 46.5% |  | 
8 |  | C[C@@H]1CN(c2ccc(F)cn2)C(=O)c2cc(COc3ccc(F)cn3)nn21 | 1.31% |  |  |  | 6.46 | 5.01 |  | Active | 7% |  | 
9 |  | C[C@@H]1CN(c2ccccc2Cl)C(=O)c2cc(COc3ccc(F)cn3)nn21 | 1.37% |  |  | 0.054 | 6.85 | 6.00 |  | Active | 8.78% |  | 
10 |  | C[C@@H]1CN(c2ccc(F)cc2)C(=O)c2cc(COc3ccc(Cl)cn3)nn21 | 1.84% | 5.2 L/kg | 2.35 h | 0.034 | 6.22 | 5.53 | 29 mL/min/kg |  | 81.4% |  | Active
11 |  | COc1ccnc(OCc2cc3n(n2)[C@H](C)CN(c2ccc(F)cc2)C3=O)c1 | -0.18% |  |  |  | 5.43 | < 5.00 |  | Active | 54.7% |  | 
12 |  | C[C@@H]1CN(c2ccc(F)cc2)C(=O)c2cc(COc3cc(C(F)(F)F)ccn3)nn21 | 1.62% |  |  |  | 5.78 | < 5.00 |  | Active | 12.9% |  | 
13 |  | C[C@@H]1CN(c2cccnc2)C(=O)c2cc(COc3ccc(F)cn3)nn21 | 0.64% |  |  |  | 6.36 | < 5.00 |  | Active | 46.3% |  | 
14 |  | COc1ccccc1N1C[C@@H](C)n2nc(COc3ccc(F)cn3)cc2C1=O | 1.49% |  |  |  | 6.47 | 6.52 |  | Active | 3.28% |  | 
15 |  | Cc1ccccc1N1C[C@@H](C)n2nc(COc3ccc(F)cn3)cc2C1=O | 1.72% |  |  |  | 6.46 | < 5.00 |  | Active | 35.8% |  | 
16 |  | Cc1cccc(OCc2cc3n(n2)[C@H](C)CN(c2ccc(F)cc2)C3=O)c1 | 2.35% |  |  |  | 5.84 | < 5.00 |  | Active | 39.7% |  | 
17 |  | C[C@@H]1CN(c2ccc(F)cc2)C(=O)c2cc(COc3ccc(F)cc3)nn21 | 2.09% | 3.5 L/kg | 1.58 h | 0.06 | 6.34 | 7.04 | 40 mL/min/kg |  | 87% |  | Active

Row | Activity [12] | SMILES | Activity [1] | Vd [2] | half-life [3] | Fu [4] | pIC50 [5] | pEC50 [6] | clearance [7] | Activity [8] | Activity [9] | Fu [10] | Activity [11]
18 |  | COc1cccc(N2C[C@@H](C)n3nc(COc4ccc(F)cn4)cc3C2=O)c1 | 1.02% |  |  |  | 6.70 | < 5.00 |  | Active | 59.7% |  | 
19 |  | Cc1ccc(N2C[C@@H](C)n3nc(COc4ccc(F)cn4)cc3C2=O)cc1 | 1.04% |  |  |  | 6.57 | < 5.00 |  | Active | 54.8% |  | 
20 |  | C[C@@H]1CN(c2ccccc2F)C(=O)c2cc(COc3ccc(F)cn3)nn21 | 1.53% |  |  | 0.098 | 6.79 | < 5.00 |  | Active | 29.1% |  | 
21 |  | C[C@@H]1CN(c2cncc(F)c2)C(=O)c2cc(COc3ccc(Cl)cn3)nn21 | 1.85% | 1.9 L/kg | 0.5 h | 0.092 | 6.32 | < 4.52 | 50 mL/min/kg |  |  |  | 
22 |  | C[C@@H]1CN(c2cccnc2)C(=O)c2cc(COc3ccc(Cl)cn3)nn21 | 1.73% | 1.2 L/kg | 0.35 h | 0.118 | 6.22 | < 4.52 | 50 mL/min/kg |  |  |  | 
23 |  | C[C@@H]1CN(c2cccc(F)n2)C(=O)c2cc(COc3ccc(Cl)cn3)nn21 | 1.75% |  |  |  | 6.53 | < 5.00 |  | Active | 24.8% |  | 
24 |  | Cc1cccc(OCc2cc3n(n2)[C@H](C)CN(c2ccc(F)cc2)C3=O)n1 | 1.12% |  |  |  | 5.63 | 5.65 |  | Active | 2.47% |  | 
25 |  | C[C@@H]1CN(c2cc(F)cc(C#N)c2)C(=O)c2cc(COc3ccc(Cl)cn3)nn21 | 1.92% | 2.2 L/kg | 3.23 h | 0.045 | 6.50 | 5.98 | 13 mL/min/kg |  | 28% | 0.032 | Active
26 |  | Cc1ccnc(OCc2cc3n(n2)[C@H](C)CN(c2ccc(F)cc2)C3=O)c1 | 0.86% |  |  |  | 5.68 | < 5.00 |  | Active | 46.9% |  | 
27 | inactive | C[C@@H]1CN(c2ccc(F)cc2)C(=O)c2cc(COc3ccccn3)nn21 |  |  |  |  |  |  |  |  |  |  | 
28 |  | C[C@@H]1CN(c2ccccn2)C(=O)c2cc(COc3ccc(F)cn3)nn21 | 0.96% |  |  |  | 6.04 | 5.45 |  | Active | 3.71% |  | 
29 |  | Cc1cccc(N2C[C@@H](C)n3nc(COc4ccc(F)cn4)cc3C2=O)c1 | 1.93% |  |  | 0.051 | 6.67 | < 5.00 |  | Active | 36.6% |  | 
30 |  | C[C@@H]1CN(c2c(F)cccc2F)C(=O)c2cc(COc3ccc(F)cn3)nn21 | 1.49% |  |  | 0.064 | 6.74 | 5.91 |  | Active | 50.8% |  | 
31 |  | C[C@@H]1CN(c2cccc(F)c2F)C(=O)c2cc(COc3ccc(F)cn3)nn21 | 2.15% |  |  | 0.092 | 6.74 | 5.68 |  | Active | 21% |  | 
32 |  | C[C@@H]1CN(c2ccc(F)cc2)C(=O)c2cc(COc3cccc(Cl)c3)nn21 | 1.96% |  |  |  | 5.79 | < 5.00 |  | Active | 32.8% |  | 
33 |  | C[C@@H]1CN(c2cc(F)ccc2F)C(=O)c2cc(COc3ccc(F)cn3)nn21 | 2.62% |  |  | 0.089 | 6.91 | < 5.00 |  | Active | 18.8% |  | 
